# Kir21 inh: inhibitors of mouse Kir2.1 inward-rectifier potassium channel | Inward rectifier potassium channel 2 (Mus musculus), P35561 | HEK293-Kir2.1, FluxOR thallium flux fluorescence; active compounds read low | B-score at 10 µM | hit rate 0.85% among 310,000 | AID 1672, 2009;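 active means fluorescence ratio B-score at or below minus 3 SD of library scores, with starting-brightness B-score within 2 SD, cut at about -4.2 in these data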;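 further: channel flux triggered by added potassium and thallium sulfate stimulus; B-score of peak minus minimum fluorescence over baseline after thallium stimulus; more negative B-score means stronger Kir2.1 block with less thallium influx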
# hERG rescue: hERG rescue from dofetilide block, primary screen, cell-based, CHO-hERG, FluxOR thallium flux, dofetilide IC70 | Voltage-gated inwardly rectifying potassium channel KCNH2 (Homo sapiens), Q12809 | dofetilide IC70 present | activation (rescue from dofetilide block), less the hit threshold, % at 10 µM | hit rate 0.51% among 310,000;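 active means activation above the mean of controls blocked by dofetilide plus 5 SD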;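 further: thallium influx through hERG after potassium depolarization seen as dye fluorescence rise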
# KCNK9 block: KCNK9 potassium channel inhibitors, primary screen, HEK293 cells, thallium flux | FluxOR thallium flux fluorescence; active compounds read low | hit rate 1.2% among 310,000 | B-score at 10 µM | AID 488922, 2010;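 active means ratio B-score over 3 SD below the library mean, with starting fluorescence within 5 SD of its mean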;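 further: negative B-score means less thallium flux so channel inhibition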
# KCNQ1 block: inhibitors of human KCNQ1 channel, primary screen, cell-based, thallium flux, high-throughput. Potassium voltage-gated channel subfamily KQT member 1 (Homo sapiens), P51787. CHO-K1 KCNQ1, FluxOR thallium flux fluorescence; active compounds read high. B-score at 10 µM. hit rate 1.3% among 310,000. AID 2642, 2010;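 active means compounds whose thallium flux B-score, printed positive for inhibition, exceeds three library SD while starting fluorescence stays within three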;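 further: channel opened by potassium depolarization with thallium stimulus after 20 min compound exposure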
# KCNK3 block: human KCNK3 channel inhibitors, primary screen, CHO cells, FluxOR thallium flux, B-score. hit rate 0.84% among 340,000. B-score at 10 µM. FluxOR fluorescence; active compounds read low;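 active means B-score under library mean minus 4 SD, starting fluorescence ratio at most library mean plus 5 SD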;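 further: more negative B-score means stronger inhibition of thallium flux through KCNK3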
# KCNQ1 pot: potentiators or activators of KCNQ1 channel, primary screen, cell-based, thallium flux, high-throughput; B-score at 10 µM; CHO-K1 KCNQ1, thallium flux FluxOR fluorescence; active compounds read high; hit rate 0.35% among 310,000;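 active means fluorescence ratio B-score, a plate-corrected score, at least three library SD, with initial intensity B-score within 5 SD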
#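 Assay system: CHO-K1 cells stably expressing KCNQ1. Medium: assay buffer for compound exposure, DMSO matched across wells. Timing: 37 °C overnight plating, 90-min dark dye load, 20-min compound pretreatment. Signal: kinetic FluxOR fluorescence, 10 s baseline plus 110 s post-stimulus.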
# KCNK9 inh conf: KCNK9 potassium channel inhibitors, confirmation, HEK293 cells, thallium flux, duplicate. FluxOR thallium flux fluorescence. inhibition, % at 10 µM. shares compounds with KCNK9 block. hit rate 43% among 4,900;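 active means thallium signal inhibited by more than 5 SD of the compound-free buffer control wells, on both duplicate plates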;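 further: 0% = assay buffer control wells without compound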
# Kir2-1 spec: mouse Kir2.1 channel inhibition, confirmation, selectivity assay for KCNK9 modulator project, cell-based, HEK293, thallium flux; AID 492993, 2010; inhibition, % at 10 µM; shares compounds with KCNK9 block; Kir2.1 cells, FluxOR thallium flux fluorescence; hit rate 4% among 4,900;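 active means thallium signal drop more than 5 SD beyond the mean of the no-compound control wells, seen in both duplicate plates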;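 further: signal is fluorescence rise after thallium addition divided by baseline fluorescence; plate controls were assay buffer only for no effect and full block by chlorpromazine control for full effect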
# KCNK9 uninduced: thallium flux in non-induced HEK293 cells, confirmation, counter-screen for KCNK9 inhibitor project, cell-based, second counter screen, non-induced KCNK9-HEK293; FluxOR thallium flux; inhibition, % at 10 µM; hit rate 40% among 4,900; shares compounds with KCNK9 block;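 active means thallium signal drop beyond 5 SD of the untreated control mean, on both duplicate plates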;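 further: plate controls were buffer only IC0 wells for no effect and SID17386958 at its maximal inhibitory level for full effect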
# An asterisk follows results filed as active; i = inactive; nt = not tested or not shown. In the library only some 3.7% were active in any assay of this set; here they are far more common.
SMILES,Kir21 inh,hERG rescue,KCNK9 block,KCNQ1 block,KCNK3 block,KCNQ1 pot,KCNK9 inh conf,Kir2-1 spec,KCNK9 uninduced
CN1CCN(Cc2nc3c(c(=O)n(C)c(=O)n3C)n2CCCc2ccccc2)CC1,-0.91,-14,i,i,i,i,nt,nt,nt
COc1ccc(C(=O)NNC(=S)NC(=O)c2ccc(OC)cc2)cc1,-1.1,-9,i,i,i,i,nt,nt,nt
O=C(NCc1ccccc1)C1=C[C@H](C2CCCCC2)C[C@H](OCCCCO)O1,-0.55,-7,i,i,i,i,i,i,i
O=C(CN1c2cccc3cccc(c23)S1(=O)=O)NCCc1ccc(F)cc1,nt,nt,nt,nt,i,nt,nt,nt,nt
COc1cc(CN2CCN(c3cc(C)ccc3C)CC2)cc([N+](=O)[O-])c1O,0.13,-13,i,i,nt,i,i,i,i
C=CCSc1nnc(CCCCCN2C(=O)c3cccc4cccc(c34)C2=O)o1,0.81,-10,i,i,i,i,i,35%*,i
CCCC1(C(=O)OCC)NC(c2ccco2)C2C(=O)N(C)C(=O)C21 (stereo unspecified),-0.01,-13,i,i,i,i,nt,nt,nt
COc1cc(-c2nc(-c3ccc4c(c3)-c3ccccc3S4(=O)=O)c(-c3ccccc3)[nH]2)cc(OC)c1O,-0.05,-9,-16*,6*,-10*,i,69%*,i,28%*
CC(C)(C)NC(=S)NC(=O)C12CCC3CC(CC(C3)C1)C2,-1.2,-2,i,i,i,i,i,i,i
COC(=O)c1cc2ccsc2n1Cc1nc(-c2ccc(OC)cc2)oc1C,0.21,-6,-8.4*,i,i,i,40%*,i,52%*
O=C(COc1ccc(Cl)cc1Cl)NCC1(N2CCOCC2)CCCCC1,nt,nt,nt,nt,i,nt,nt,nt,nt
Cc1ccc(C)c(NS(=O)(=O)c2cc(C(=O)Nc3ccccc3-c3ccccc3)ccc2C)c1,0.35,-12,-12*,i,-9.9*,i,42%*,i,42%*
Cc1nn(Cc2ccc(F)cc2)c2sc(C(=O)Nc3ccccc3N3CCOCC3)cc12,-1.6,-6,i,i,i,i,nt,nt,nt
COc1cccc(-c2csc(N3CCN(C(=S)NCC(C)C)CC3)n2)c1,0.14,-6,i,i,i,i,nt,nt,nt
O=C(CN1CCN(c2ccccc2)CC1)Nc1ccc(Oc2ccccc2)cc1,-0.89,-14,i,i,i,i,nt,nt,nt
C(=C\c1ccccc1)/C=N/N1CCN(Cc2ccccc2)CC1,1.4,-10,i,i,i,i,nt,nt,nt
CC(=O)Nc1c(O)nc(SCc2ccccc2C#N)[nH]c1=O,-0.11,-8,i,i,i,i,nt,nt,nt
COc1ccc(C2CC(c3cccs3)=NN2C(=O)COC(=O)c2cncc(Br)c2)cc1OC (stereo unspecified),1.7,-6,i,i,i,i,nt,nt,nt
Cc1ccc(NC(=O)CN(C)C(=O)C(Sc2ccccc2)c2ccccc2)cc1 (stereo unspecified),nt,nt,nt,nt,i,nt,nt,nt,nt
Cc1ccc(S(=O)(=O)N2CCOCC2)cc1C(=O)NC(=S)N1CC(C)OC(C)C1 (stereo unspecified),2.1,-12,i,i,i,i,nt,nt,nt
